Screens: PubChem BioAssay, several laboratories
Myeloid diff 2 – myeloid differentiation induction | ER-HoxA9 myeloid progenitors, lysozyme-GFP differentiation, flow cytometry | calls only at 10 µM | 360,000 compounds, 1% hits | AID 624256;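 active means normalized GFP-positive differentiation at or above the plate's own cutoff, the solvent-only control mean plus 3 SD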;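 further: cells exposed to compound for four days before flow analysis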
ATG4B inh – blocks human ATG4B protease cleavage of LC3 substrate. inhibition, % at 8.33 µM. ATG4B cleavage of LC3-PLA2, NBD-HPC fluorescence, 1 h. 340,000 compounds, 0.51% hits. AID 504462. Q9Y4P1; in the data active means inhibition above about 40%
Target sequence (Q9Y4P1 whole entry, looked up): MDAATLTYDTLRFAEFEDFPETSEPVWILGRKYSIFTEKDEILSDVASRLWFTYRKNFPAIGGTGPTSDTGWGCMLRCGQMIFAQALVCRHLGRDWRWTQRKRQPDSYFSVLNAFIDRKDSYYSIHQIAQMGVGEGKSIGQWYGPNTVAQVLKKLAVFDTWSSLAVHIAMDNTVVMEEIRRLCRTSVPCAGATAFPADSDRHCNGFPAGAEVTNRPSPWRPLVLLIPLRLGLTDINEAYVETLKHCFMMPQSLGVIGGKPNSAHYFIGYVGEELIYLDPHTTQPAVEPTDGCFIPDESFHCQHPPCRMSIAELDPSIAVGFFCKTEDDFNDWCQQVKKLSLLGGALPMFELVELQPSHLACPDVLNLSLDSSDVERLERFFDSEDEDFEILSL
Arrestin-AP2 inh – blocks beta-arrestin peptide binding to AP2 adaptin; AID 504490; inhibition, % at 10 µM; FITC-arrestin peptide / GST-AP2 beads, flow cytometry; AP2 beta2 appendage carries R879A mutation; 340,000 compounds, 0.31% hits;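 active means inhibition above a set limit, near 3 SD of compounds lacking own fluorescence, cut at about 54% in these data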;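 further: plate controls were DMSO wells for no effect and 5 µM unlabelled arrestin peptide for full effect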
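System: GST-AP2 R879A bound to glutathione beads, E. coli-expressed. Also added: 50 nM FITC-arrestin peptide. Schedule: compound with beads 12 min RT, then probe 1 h RT. Signal: bead flow cytometry, FITC channel. Read-out basis: percent response.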
ABCB6 inh 2 – blocks the human ABCB6 transporter | Q9NP58 | K562-ABCB6 porphyrin accumulation, flow cytometry, 1 h; stronger effect = lower value | fluorescence ratio to DMSO, % at 10 µM | 360,000 compounds, 0.19% hits;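 active means fluorescence ratio to DMSO below 75%, the collection mean minus 3 SD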;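 further: signal is porphyrin accumulated inside mitochondria; 100% equals median channel fluorescence of DMSO control wells; lower ratio means ABCB6 inhibition with less porphyrin fluorescence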
Exocytosis inh – blocks lytic granule exocytosis. TALL-104 LAMP-1 surface exposure, flow cytometry; cells stimulated with thapsigargin and PMA. inhibition, % at 10 µM. 360,000 compounds, 0.66% hits. AID 651702;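 active means inhibition above about 55%, limit read from the data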
NRP1-CendR mod – NRP-1/CendR interaction modulation; FAM-RPARPAR peptide binding to NRP-1, fluorescence polarization; inhibition, % at 25 µM; O14786; 360,000 compounds, 0.85% hits; AID 602438;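 active means inhibition or corrected inhibition above about 18%, plus a signal ratio from 0.5 to 1.5, limit read from the data, passing the limit was not always enough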
Myeloid diff – myeloid differentiation induction; calls only; ER-HoxA9 myeloid progenitors, GFP/Mac1 double-positive flow; shares compounds with Myeloid diff 2; 2,300 compounds, 2% hits; AID 651706;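 active means share of green or green-and-red cells above 9 and 9% in run 1 or 4 and 3% in run 2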
GFP autofluor – flagged as fluorescent in myeloid differentiation counter-screen. shares compounds with Myeloid diff 2. ER-HoxA9 myeloid progenitors, no estrogen, GFP autofluorescence flow cytometry; vehicle wells 0%, positive control 100%. fluorescence response, % (no concentration beside the values). 2,300 compounds, 7.4% hits. AID 651707;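 active means over 5% cells positive for green fluorescent reporter, or over 2% positive for both it and APC stain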;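 further: range taken on the double positive population between DMSO and positive control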
Starred values were filed as active, the others as inactive; i = inactive; nt = no result shown; + = active, no number; ! = not confirmed by another sample. In the library only some 3.3% were active in any assay of this set; here they are far more common.

SMILES | Myeloid diff 2 | ATG4B inh | Arrestin-AP2 inh | ABCB6 inh 2 | Exocytosis inh | NRP1-CendR mod | Myeloid diff | GFP autofluor
O=C(OCc1ccccc1)N1CCOCCOCCN(C(=O)OCc2ccccc2)CCOCCOCC1 | + | 8 | 10 | 95 | -4 | -5 | i | 0
COc1cccc(-c2csc(NC(=O)Oc3ccccc3)n2)c1 | i | -4 | 8 | 91 | -5 | 17 | i | 0
Cc1cc(Cl)cc(Br)c1OCCCCn1cncn1 | + | -8 | 10 | 98 | 7 | -4 | i | 1
COc1ccc(-c2cc(C(F)F)n3ncc(C(=O)NCC4CCCO4)c3n2)cc1 (centres undefined) | i | -4 | 10 | 108 | -3 | 7 | nt | nt
COc1cccc(/C=C/C(=O)OCC(=O)Nc2cccc(S(=O)(=O)NC3=NCCCCC3)c2)c1 | i | -14 | 23 | 100 | 1 | -2 | nt | nt
O=c1[nH]c(SCc2nc3c(cnn3-c3ccccc3)c(=O)[nH]2)nc2ccccc12 | + | -2 | -1 | 100 | 0 | -22 | i | 3
CS(=O)(=O)N1CCN(c2ccc(C(=O)NC34CC5CC(CC(C5)C3)C4)cc2[N+](=O)[O-])CC1 | i | -9 | 5 | 90 | 3 | -5 | nt | nt
CCC(C)c1c(O)nc(SCC(=O)N2CCOCC2)[nH]c1=O (centres undefined) | i | 4 | -2 | 107 | 0 | -14 | i | 0
O=S(=O)(c1ccc(=S)[nH]c1)N1CCCC1 | + | 4 | -8 | 103 | -2 | 3 | i | 62*
CCOC(=O)/C=C1\SCC(=O)N1CC(=O)NC12CC3CC(CC(C3)C1)C2 | + | -12 | 13 | 96 | 0 | -13 | i | 0
O=c1oc(-c2cccc(Cl)c2)nc2c1cnn2-c1ccccc1 | i | -14 | 34 | 93 | -3 | 10 | nt | nt
COc1ccc(N(CCC(=O)O)S(=O)(=O)c2ccc(C)cc2C)cc1 | i | -8 | 3 | 104 | 0 | -8 | nt | nt
O=C(CN1C(=O)NC(c2ccccc2)(c2ccccc2)C1=O)N1CCOCC1 | i | 4 | -2 | 100 | -3 | -1 | nt | nt
O=C(N/N=C1\SCC(=O)N1CCc1ccccc1)c1cccs1 | i | -5 | 15 | 102 | -1 | 1 | nt | nt
O=C(NC1CC2CCCC(C1)N2C(=S)Nc1ccc(Cl)cc1)C1CC1 (centres undefined) | i | -2 | -1 | 93 | -11 | 3 | nt | nt
Cc1ccnc(NC(=O)C(Cc2ccccc2)NC(=O)c2ccccc2)c1 (centres undefined) | i | -6 | -2 | 100 | -7 | -1 | nt | nt
Cc1ccc(NC(=O)c2ccc([N+](=O)[O-])s2)cc1S(=O)(=O)N1CCOCC1 | + | -7 | 17 | 94 | 6 | -4 | i | 0
Cn1c(SCC(=O)NC2CCCCC2)nnc1-c1ccccn1 | i | -5 | 35 | 87 | 0 | 2 | nt | nt
COc1cc(C#Cc2c(-c3cncn3C)n(C)c3ccc(-c4ccc5[nH]ccc5c4)cc23)cc(OC)c1 | i | 11 | -8 | 97 | -3 | 16 | i | 98*
CC[N+]1(CC)CC2=Cc3c(ccc4ccccc34)CC2C1 (centres undefined) | + | -7 | 4 | 104 | -5 | 3 | i | 0
Nc1[nH]c(C(=O)c2ccccc2)c(-c2ccncc2)c1C(=O)NC1CC1 | i | nt | nt | 116 | 0 | -14 | nt | nt
O=C(CN1CCN(C(c2ccccc2)c2ccccc2)CC1)NC(=O)NCc1ccco1 | i | -21 | -1 | 95 | 2 | -12 | nt | nt
O=C(N/N=C\c1ccc(-c2ccc([N+](=O)[O-])cc2)o1)c1ccc2c(c1)OCO2 | i | -13 | 6 | 101 | -4 | -59 | nt | nt
Cc1cc(Cl)c(C)c(S(=O)(=O)N2CCN(C(=O)C3CCCO3)CC2)c1Cl (centres undefined) | + | 0 | 5 | 99 | 4 | 1 | i | 0
O=C1C=C(Nc2ccccc2O)c2ccccc2C1=O | i | 11 | -9 | 166 | 8 | 0 | nt | nt
SMILES | Myeloid diff 2 | ATG4B inh | Arrestin-AP2 inh | ABCB6 inh 2 | Exocytosis inh | NRP1-CendR mod | Myeloid diff | GFP autofluor
COCCN(C(=O)CSc1n[nH]c(-c2ccc(OC)cc2)n1)c1c(N)n(Cc2ccccc2)c(=O)[nH]c1=O | + | -5 | 3 | 122 | -6 | -36 | i | 0
C#CC[N+](CC)(CC)CC#Cc1ccccc1 | + | 1 | 1 | 99 | -2 | 9 | + | 4
CN(Cc1ccccc1)S(=O)(=O)CCNC(=O)c1ccc2c(c1)OCO2 | i | -6 | 9 | 93 | 0 | -6 | nt | nt
Cc1cccc(NC(=O)CSc2nc(=O)n(CCCN3CCOCC3)c3c2CCCC3)c1 | + | -13 | -2 | 94 | -2 | 0 | i | 0
Cc1ccc(C(=O)N2CCN(c3cccc(C)c3C)CC2)cc1S(=O)(=O)N1CCOCC1 | i | 9 | 2 | 99 | -4 | 13 | nt | nt
CCN(C(=O)CN1CCCc2cc(C)ccc21)c1c(N)n(Cc2ccccc2)c(=O)[nH]c1=O | i | 5 | 48 | 108 | 1 | 140 | i | 1
O=[N+]([O-])CC(c1ccccc1)c1c[nH]c2ccccc12 (centres undefined) | + | -8 | 33 | 88 | -3 | 6 | i | 0
O=C(O)c1nn(CCOc2cccc(Cl)c2)c(=O)c2ccccc12 | i | 5 | 2 | 101 | 4 | 0 | nt | nt
CN(Cc1nc(-c2cnccn2)no1)C1CC(C)(C)NC(C)(C)C1 | i | 4 | -5 | 102 | -4 | -13 | i | 0
O=C(CN1CCCCC1)c1c[nH]c2ccccc12 | i | -4 | -5 | 95 | 11 | 2 | nt | nt
CCOC(=O)/C(=C/C=C1\Sc2ccccc2N1CC)C(C)=O | i | -4 | 52 | 106 | 0 | 138 | i | 0
CCOc1ccccc1C(=O)N1CCN(c2cccc(Cl)c2)CC1 | i | 0 | 0 | 106 | 1 | -14 | i | 4
CNc1ccc([N+](=O)[O-])cc1-c1nc2ccccc2[nH]c1=O | + | 30 | 17 | 100 | -1 | -2 | i | 0
Cc1nn(Cc2ccccc2)c(Cl)c1C(=O)OCc1nnc(-c2ccc(Cl)cc2)o1 | + | -8 | 5 | 84 | -11 | 38* | i | 0
